# Compounds with a hit are over-represented: about 11% of the library has one in this group of screens.
# Diaph act CS: compounds boosting diaphorase resazurin reduction – biochemical, uHTS, resorufin fluorescence, counter-screen for diaphorase-coupled primary assays, primary screen. activation factor at 20 µM. AID 1229, 2008. Diaphorase/resazurin coupled assay, 16 min; stronger effect = higher value; 1 = vehicle wells, 0 = NADH-free wells. 190,000 compounds, 0.005% hits;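 active = diaphorase activity raised at least twofold by the compound at 20 µM; inactive = activation factor below 2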
#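 Material: Clostridium kluyveri diaphorase, purified enzyme; Quantity: enzyme 0.07 U/mL final; Medium: HEPES pH 7.4 buffer with MgCl2 and Tween 20; Dosing: single compound dose of 20 µM, 1% DMSO final; Schedule: 16 min reaction at room temperature; Measured by: red resorufin fluorescence at 544/590 nm excitation/emission.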
# WT yeast gro inh: growth inhibition of WT strain, primary screen, mitochondrial fusion inhibitor project, WT and mutant strains, chemical genetic; mitochondrial fusion phenotypic screen; inhibition, % at 10 µM; 190,000 compounds, 2.1% hits; AID 1362, 2008; in the data active = inhibition above about 58%; tested in S. cerevisiae
# L major viab: Leishmania major promastigote growth inhibition, primary screen | Leishmania major promastigotes, resazurin fluorescence viability | inhibition, % at 10 µM | 200,000 compounds, 9% hits | AID 1063, 2008;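 also: promastigotes grown with compound for 44 hours at 28 °C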
# Diaph inh CS: diaphorase inhibitors and chemical oxidizers, primary screen, counter-screen for diaphorase-coupled primary assays, biochemical, uHTS, resorufin fluorescence; diaphorase resazurin-to-resorufin fluorescence, NADH, 16 min; bacterial (C. kluyveri) enzyme, not human; inhibition, % at 20 µM; 190,000 compounds, 0.69% hits; AID 1217, 2008;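 active = primary screen inhibition at 20 µM above a set limit, cut at about 50% in these data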;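 also: plate controls were DMSO with full reaction for no effect and wells lacking NADH for full effect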
#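 Assay system: diaphorase enzyme from Clostridium kluyveri. Quantity: enzyme working solution with 0.14 U/mL diaphorase. Schedule: reaction incubation of 16 min at room temperature. Technique: resorufin fluorescence, excitation 544 nm, emission 590 nm. Controls: No-NADH positive control and DMSO neutral control.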
# G6PDH CS: L. mesenteroides G6PDH inhibitors, counter-screen for G6PDH-coupled screening assays, biochemical, Leuconostoc mesenteroides enzyme | glucose-6-phosphate dehydrogenase [Leuconostoc mesenteroides] | Purified L. mesenteroides G6PDH, diaphorase/resazurin coupled fluorescence, 45 min | inhibition, % at 5 µM | 200,000 compounds, 0.12% hits | AID 1020, 2008
# Numbers without * were called inactive; . = no result shown. Rule as the data show it, unless noted: active = inhibition above about 50%; inactive = the rest.
SMILES,Diaph act CS,WT yeast gro inh,L major viab,Diaph inh CS,G6PDH CS
Cc1ccc(C(=O)N/C(=C/c2ccc(-c3ccc(Br)cc3)o2)C(=O)NC2CCS(=O)(=O)C2)cc1 (stereo not drawn),1,12,69*,2,6
O=C(CCc1c[nH]c2ccccc12)NCC1CCCO1 (stereo not drawn),0.9,-1,-4,7,2
CCC(Oc1nc2ccccc2nc1-c1ccccc1NC(C)=O)C(=O)c1ccccc1 (stereo not drawn),0.9,20,4,8,-1
CCC(=O)Nc1ccc(/C(C)=N/NC(=O)c2c(-c3ccccc3Cl)noc2C)cc1,0.9,1,96*,14,3
CCN(CC)CCCN=Cc1c(O)n(Cc2ccccc2)c(=O)c2ccccc12,1,-5,99*,0,12
O=C(CSc1nnc(-c2cc(-c3cccs3)nc3ccccc23)o1)NC1CCCCC1,0.8,6,5,20,6
S=C(Nc1ccccc1Cl)NC1CC2CCCC(C1)N2C1CC1 (stereo not drawn),1,15,43,-3,2
Nc1ncnc(NNC(=O)CNC(=O)c2c(F)cccc2Cl)c1[N+](=O)[O-],1,0,0,2,11
O=C(CSc1ccc2ccccc2c1)Nc1ccc(S(=O)(=O)Nc2nccs2)cc1,0.7,13,54*,31,0
O=C(O)COc1ccccc1C(Nc1cccnc1)c1cc(Cl)c2cccnc2c1O (stereo not drawn),0.4,-4,-5,61*,23
O=C(CN1CCN(Cc2ccccc2)CC1)Nc1ccc(Cl)cn1,0.9,31,53*,12,-2
CC(C)CC(=O)NC(=S)Nc1ccccc1C(=O)Nc1ccccc1,0.9,33,-5,10,9
CC1=C(C(=O)Nc2ccccc2C)C(c2ccc(C)o2)C2=C(CCCC2=O)N1 (stereo not drawn),0.8,6,21,16,16
CCOC(=O)c1sc(NC(=S)NC(=O)c2ccccc2)c(C(=O)OCC)c1C,1,4,30,0,-9
COc1ccc(-c2nsc(C(=O)N(c3ccc(F)cc3)C(C(=O)NC3CCCC3)c3ccc(OC)cc3)c2N)cc1 (stereo not drawn),1,7,90*,4,4
Cc1nc2ccccc2n1C(=O)c1ccc(Cl)cc1[N+](=O)[O-],0.5,-8,-1,54*,17
O=C(/C=C/c1ccco1)Nc1cccc2cccnc12,0.4,12,15,63*,-8
O=C(CN1CCCCCCC1)N/N=C/c1ccccc1F,1,6,52*,-5,-3
CN1CCN(Cn2cc(/C=C/C(=O)c3ccccc3)c3ccccc32)CC1,0.8,27,50,18,-7
COc1ccc2nc(-n3c(O)c(C4=c5ccccc5=NC4=O)[nH]c3=S)sc2c1,0.5,26,-3,52*,-15
COc1c(Cl)cc(Cl)cc1C(=O)Nc1ccc(CN2CCCCC2)cc1,1.1,10,100*,-8,27
Cc1ccsc1/C=C/c1ccc2cccc(O)c2n1,0.9,16,98*,15,13
N#C/C(=C/c1ccc(Oc2ccc([N+](=O)[O-])cn2)cc1)C(=O)N1CCOCC1,0.9,-1,66*,11,10
Cc1cc(=O)oc2ccc(OC(C)C(=O)O)cc12 (stereo not drawn),1,-15,1,3,-4
COC(=O)C1CCN(C(=O)C2CCCCC2)CC1,0.9,5,-8,10,1
SMILES,Diaph act CS,WT yeast gro inh,L major viab,Diaph inh CS,G6PDH CS
COC(=O)c1cccc(Cn2nc(C)c([N+](=O)[O-])c2C)c1,1,8,1,1,1
COc1ccc(C2CC(c3cccs3)=NN2S(=O)(=O)c2ccc(C)cc2)cc1 (stereo not drawn),.,.,0,.,.
O=C(NC(N1CCOCC1)C(Cl)(Cl)Cl)c1cc([N+](=O)[O-])cc([N+](=O)[O-])c1 (stereo not drawn),0.9,1,91*,13,3
O=Cc1sc(N2CCOCC2)nc1-c1ccccc1,1,-3,-3,1,14
CS(=O)(=O)Nc1ccccc1C(=O)c1ccccc1,1,-6,-1,2,-6
Clc1c(-c2ccccc2)nnn1-c1ccccc1,0.9,2,-9,10,0
CC1CCCN(CCOCCOc2ccc(Cl)cc2Br)C1 (stereo not drawn),0.9,-16,98*,6,5
CC(C)c1ccc(NC2(C#N)C(=O)Nc3ccccc32)cc1 (stereo not drawn),0.8,15,-4,22,2
CCC/C=N/NC(=O)c1cc(-c2ccccc2)nc2ccccc12,0.9,3,-5,14,6
O=C(COC(=O)/C=C/c1ccc(Cl)cc1)NCCc1ccccc1,1,4,-3,0,7
COc1ccc(CC2(CO)CCN(Cc3ccncc3)CC2)cc1,1,-12,89*,0,5
CC(C)COCc1ccc(O)c2ncccc12,0.4,16,100*,55*,25
Cc1ccc(C)[n+](CC(=O)c2ccc(-c3ccccc3)cc2)c1,1.1,-4,70*,-14,8
O=C(COC(=O)c1ccccc1Br)NCCC1=CCCCC1,0.9,-11,4,8,4
COc1cc(CNCc2ccccc2)cc(Cl)c1OC,0.8,-9,66*,17,8
O=C(CN1CCOCC1)N1CCN(C(=O)CN2CCOCC2)CC1,.,.,-5,.,.
CC(=O)N1N=C(c2cccc(Cl)c2)OC1c1cccc([N+](=O)[O-])c1 (stereo not drawn),0.9,23,3,15,-14
Cc1cc([N+](=O)[O-])ccc1NC(=O)C[n+]1ccc(N(C)C)cc1,0.9,-9,1,9,6
O=C(CSc1nnc(Cc2cccs2)n1-c1ccc(Cl)cc1)NCc1ccc2c(c1)OCO2,0.7,16,9,26,6
O=[N+]([O-])c1ccc(Cl)c2c1C1C=CCC1C(c1ccccn1)N2 (stereo not drawn),0.6,17,1,41,6
Nc1nc(SCC(=O)NC2CCCCCC2)[nH]c(=O)c1-c1ccccc1,0.9,.,-4,7,2
CC(=O)N1CCN(Cc2nc3cc(NC(=O)NC4CCCCC4)ccc3n2C)CC1,1,17,-2,2,0
CCSC1=C(C#N)C(c2cccc(OC)c2)CC(=O)N1 (stereo not drawn),0.9,-6,-4,14,-21
